The record followed here is article PMC5307915 (Pharmacognosy Magazine, 2017).

Each structure is given as a SMILES string.

Assay [1] has as its target T1, purified human IDO (Homo sapiens, UniProt P14902). Briefly: Determination of inhibition pattern of IDO inhibitors. It counts as biochemical. The method in brief:
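Same kynurenine assay with purified human IDO (37°C, 1 h, Ehrlich's reagent, A480), run at five L-tryptophan concentrations crossed with four inhibitor concentrations, including zero. Mode of inhibition was taken from Lineweaver-Burk plots. Ki was calculated from the y-intercept, (1 + [I]/Ki)/Vmax. Independent measurements, at least triplicate.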

The target in assay [2] is T1, purified human IDO. Briefly: IDO assay. It counts as biochemical. The following applies: for inhibition at 100 µM: read-out: IDO inhibition at 100 μM (%). Put shortly:
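Test compound, serially diluted in DMSO, mixed with 1 μg purified human IDO in 50 mM potassium phosphate, pH 6.5. Ascorbic acid, methylene blue, catalase and 200 μM L-tryptophan added; 1 h at 37°C. Stopped with 30% TCA, 15 min at 65°C, then centrifuged. Supernatant mixed 1:1 with Ehrlich's reagent at RT; kynurenine read at 480 nm. Screened at 100 μM; IC50 from lower concentrations; menadione as positive control; at least triplicate.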

T1 sequence (P14902 whole entry): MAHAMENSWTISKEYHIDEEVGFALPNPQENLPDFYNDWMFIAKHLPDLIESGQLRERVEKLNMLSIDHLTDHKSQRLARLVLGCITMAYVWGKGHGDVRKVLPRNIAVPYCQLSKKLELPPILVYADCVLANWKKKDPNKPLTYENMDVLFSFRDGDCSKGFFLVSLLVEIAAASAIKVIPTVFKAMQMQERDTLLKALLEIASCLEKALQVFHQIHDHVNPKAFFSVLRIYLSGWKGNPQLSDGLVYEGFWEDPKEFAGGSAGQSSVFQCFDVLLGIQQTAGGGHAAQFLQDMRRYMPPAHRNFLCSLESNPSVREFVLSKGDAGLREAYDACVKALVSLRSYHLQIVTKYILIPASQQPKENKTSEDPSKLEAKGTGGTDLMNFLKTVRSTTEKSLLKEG

As usually defined, the Ki is a measure of affinity in units of concentration, obtained from inhibition or displacement. Low readings indicate a stronger hold on the target, high ones a looser hold on the target. For orientation: IC50 means the concentration needed to halve the response being measured. Read a low IC50 as greater potency in that assay. As usually defined, the inhibition is how much of the control response was suppressed. As to `O=C1c2cccc(O)c2C(=O)c2c(O)cc(CO)cc21` [Compound 1, aloe emodin], the Ki on purified human IDO [1] is 85.3 µM. On purified human IDO [2], half-maximal inhibition (IC50) was put at 46.5 ± 1.51 µM and the inhibition at 100 µM turned out to be 67.4 ± 2.53%. On to `Cc1cc(=O)c2c(CO)cc(O)cc2o1` [Compound 10, 7-hydroxy-5-(hydroxymethyl)-2-methylchromone], for which the inhibition at 100 µM at purified human IDO [2] worked out at 5.86 ± 3.08%. As for `Cc1cc(O)cc(O)c1` [Compound 11, 5-methylresorcinol], at purified human IDO [2], the inhibition at 100 µM turned out to be 10.2 ± 1.75%. Turning to `CC1=CC(=O)c2ccccc2C1=O` [Menadione, reference compound], the IC50 at purified human IDO [2] was 3.71 ± 1.26 µM.
